PKA-R2B act: activators of PKA-R2B holoenzyme, primary screen, biochemical, fluorescence polarization, Cy5-IP20, human; cAMP-dependent protein kinase catalytic subunit beta (Homo sapiens) + cAMP-dependent …; PKA-R2B holoenzyme dissociation; R2B truncated from residue 108, S112A mutant; 0% DMSO only, 100% 113 µM cGMP; activation, % at 11.4 µM; 340,000 compounds, 0.079% hits; AID 504700, 2011;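 active = activation above a cutoff set at the mean over all compounds plus 3 SD, cut at about 18% in these data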;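 also: higher means more holoenzyme dissociation and a rise in polarization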
HKDC1 inhibitor: HKDC1 hexokinase inhibitors, primary screen, biochemical, fluorescence, uHTS; Q2TB90; recombinant HKDC1, G6PDH/diaphorase resazurin coupled fluorescence; inhibition, % at 20 µM; 340,000 compounds, 0.16% hits; AID 493160, 2011;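 active = inhibition above about 35% when tested at 20 µM, limit read from the data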;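 also: plate controls were DMSO wells with enzyme for no effect and DMSO wells lacking enzyme for full effect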
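Test system: Recombinant HKDC1 (HK5) hexokinase enzyme, produced in-house | Input: HKDC1 at 5 µg/mL | Buffer or medium: Tris pH 8.0 buffer with MgCl2, Tween-20, BSA, BME | Schedule: 90 min reaction incubation at room temperature, dark | Technique: Resazurin-to-resorufin fluorescence via G6PDH and diaphorase coupling, 525/613 nm | Controls: DMSO wells with and without enzyme mix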
PfG6PD inh: PfG6PD enzyme inhibitors, primary screen, biochemical, fluorescence intensity, uHTS. PfGluPho enzyme, NADPH resazurin-diaphorase fluorescence. AID 504690, 2011. inhibition, % at 20 µM. 350,000 compounds, 0.78% hits. glucose-6-phosphate dehydrogenase-6-phosphogluconolactonase (Plasmodium falciparum 3D7);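 active = inhibition reaching at least a set limit at 20 µM in the primary screen, cut at about 59% in these data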;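 also: 0% = DMSO wells with substrate and 100% = DMSO wells lacking glucose-6-phosphate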
T cell HTS: modulators of CD8 T cell-vesicle binding, primary screen, mouse 2C CD8+ T cells, flow cytometry | 2C CD8+ T cell-vesicle binding; hits give low values | response (vesicle binding), % at 7 µM | 330,000 compounds, 0.068% hits;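 active = response, share of CD8 T cells binding vesicles, and their 90th percentile fluorescence all below set limits, cut at about 80% in these data, passing the limit was not always enough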;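 also: values below 100% mean blocked vesicle binding to the CD8+ T cells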
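Material: 2C TCR transgenic mouse naive CD8+ T cells, MACS-purified. Also added: QL9-charged Drosophila Ld/ICAM-1/B7-1 vesicles. Timing: binding 1.5 h at 37 °C. Measured by: high-throughput flow cytometry with anti-B7-1 and anti-CD8 staining. Read-out: percent CD8+ FL2 mean versus row control. Controls: Unloaded micro-vesicles (low), QL9 vesicles with 0.7% DMSO (high).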
PKA-R1A activ: activators of PKA-R1A holoenzyme, primary screen, biochemical, fluorescence polarization, Cy5-IP20, bovine R1A, mouse PKAc. cAMP-dependent protein kinase type I-alpha regulatory subunit (Bos taurus) + …. PKA-R1A dissociation; scaled: DMSO 0%, 113 µM cGMP 100%. activation, % at 11.4 µM. 340,000 compounds, 0.083% hits;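 active = percent activation above the mean of all tested compounds plus 3 SD, cut at about 19% in these data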;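 also: higher means more PKAc released from R1A so a rise in polarization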
ATG4B inh: ATG4B protease inhibitors, primary screen, biochemical, fluorescence, uHTS; inhibition, % at 8.33 µM; ATG4B cleavage of LC3-PLA2, NBD-HPC fluorescence, 1 h; 340,000 compounds, 0.51% hits; Cysteine protease ATG4B (Homo sapiens), Q9Y4P1; in the data active = inhibition above about 40%
Target sequence (Q9Y4P1 whole entry, looked up): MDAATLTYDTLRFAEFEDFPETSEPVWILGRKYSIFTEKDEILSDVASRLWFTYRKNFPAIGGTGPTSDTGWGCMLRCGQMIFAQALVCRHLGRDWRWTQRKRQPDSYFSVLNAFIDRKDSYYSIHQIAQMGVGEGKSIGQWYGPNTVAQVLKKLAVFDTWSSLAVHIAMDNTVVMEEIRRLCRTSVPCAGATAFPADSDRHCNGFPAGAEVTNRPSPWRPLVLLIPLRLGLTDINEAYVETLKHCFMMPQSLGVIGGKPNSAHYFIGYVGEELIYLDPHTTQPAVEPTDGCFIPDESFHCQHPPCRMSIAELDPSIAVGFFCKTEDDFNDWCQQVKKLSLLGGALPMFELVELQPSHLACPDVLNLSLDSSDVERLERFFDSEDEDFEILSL
PfGluPho conf: PfG6PD inhibitors, hit retest, confirmation, biochemical, fluorescence intensity, single concentration; inhibition, % at 20 µM; recombinant PfGluPho, NADPH-diaphorase-resazurin fluorescence; shares compounds with PfG6PD inh; 2,400 compounds, 34% hits;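 active = inhibition of at least 50% at 20 µM in any single replicate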;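 also: 0% = DMSO with substrate and 100% = DMSO lacking glucose-6-phosphate substrate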
Diaph ctr 10uM: diaphorase inhibitors and chemical oxidizers, confirmation, counter-screen for P. falciparum G6PD inhibitor project, biochemical, fluorescence intensity, 10 µM NADPH; diaphorase-coupled resazurin reduction, NADPH 10 uM; inhibition, % at 20 µM; shares compounds with PfG6PD inh; 820 compounds, 39% hits;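 active = average inhibition reaching 50% or more with the compound at 20 µM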;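 also: resorufin red fluorescence formed as diaphorase reduces resazurin using NADPH; 0% = DMSO with enzyme and 100% = DMSO without enzyme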
Diaphorase 30uM: diaphorase inhibitors and chemical oxidizers, confirmation, counter-screen for P. falciparum G6PD inhibitor project, biochemical, fluorescence intensity, 30 µM NADPH; shares compounds with PfG6PD inh; inhibition, % at 20 µM; Diaphorase/resazurin coupled assay, resorufin fluorescence; AID 504863, 2011; 820 compounds, 29% hits;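 active = inhibition averaging 50% or more, tested at 20 µM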;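 also: 0% = DMSO with enzyme and 100% = DMSO wells lacking diaphorase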
An asterisk follows results filed as active. A selection: hits, their analogues and other compounds. The true share with any hit is near 1.6%.

For CCN(CC)c1ccc(NC(=O)c2cccc(C)c2)cc1S(=O)(=O)Nc1ccccc1OC the results were PKA-R2B act -1, HKDC1 inhibitor -16, PfG6PD inh 73*, T cell HTS 347, PKA-R1A activ 2, ATG4B inh 5, PfGluPho conf 54*, Diaph ctr 10uM -17 and Diaphorase 30uM -19.
`COc1cccc(C(=O)Nc2sc3c(c2C#N)CCN(C(C)=O)C3)c1` gave PKA-R2B act 7, HKDC1 inhibitor -7, PfG6PD inh 61*, T cell HTS 630, PKA-R1A activ -2, ATG4B inh -5 and PfGluPho conf 36.
Screening COC(=O)[C@H](Cc1ccccc1)NC(=O)Cn1cnc2c(NCc3ccccc3)ncnc21 returned PKA-R2B act 0, HKDC1 inhibitor -5, PfG6PD inh -3, PKA-R1A activ -13 and ATG4B inh -1.
O=C(/C=C/c1ccc(-c2ccccc2)o1)c1ccccc1 was read as PKA-R2B act -12, HKDC1 inhibitor 9, PfG6PD inh 111*, T cell HTS 335, PKA-R1A activ 8, ATG4B inh -4 and PfGluPho conf 5.
`C[C@H](NC(=O)c1ccccc1)C(=O)OCC(=O)Nc1ccc(Cl)cn1` gave PKA-R2B act 8, PfG6PD inh 13 and PKA-R1A activ 10.
O=C1CCC(C(=O)N2CCN(c3ccccc3)CC2)CN1Cc1ccc(Cl)cc1 (stereo not drawn) was read as PKA-R2B act 1, PfG6PD inh -9 and PKA-R1A activ 4.
CC(C)(CNC(=O)c1cccc(S(=O)(=O)N2CCCCC2)c1)N1CCOCC1 was read as PKA-R2B act -7, PfG6PD inh -9 and PKA-R1A activ -13.
`O=C1NC(=S)S/C1=C/c1ccc(N2CCOCC2)o1` gave PKA-R2B act 9, HKDC1 inhibitor -3, PfG6PD inh 12, T cell HTS inactive, PKA-R1A activ 1 and ATG4B inh 0.
For CCn1c(O)c(C=Nc2ccccc2)sc1=S the results were HKDC1 inhibitor -1, PfG6PD inh 68*, T cell HTS 480, ATG4B inh 13 and PfGluPho conf 15.
For Cc1sc2ncnc(NCC3(N4CCOCC4)CCCCC3)c2c1C the results were PKA-R2B act 1, HKDC1 inhibitor 26, PfG6PD inh 29, T cell HTS 320, PKA-R1A activ -2 and ATG4B inh 0.
COc1cccc(CNc2ccc3[nH]c(=O)[nH]c3c2)c1OCc1ccc(F)cc1 was read as PKA-R2B act 13, HKDC1 inhibitor 23, PfG6PD inh 112*, T cell HTS 987, PKA-R1A activ -5, ATG4B inh 3, PfGluPho conf 51*, Diaph ctr 10uM -9 and Diaphorase 30uM -1.
O=c1cc(CN2CCN(c3ccc(O)cc3)CC2)nc2scc(-c3ccccc3)n12 was read as PKA-R2B act 3, HKDC1 inhibitor 7, PfG6PD inh 65*, T cell HTS 354, PKA-R1A activ -3, ATG4B inh -6 and PfGluPho conf 29.
Screening CC(C)Cn1c(=O)c2ccccc2c2ccccc2c1=O returned PKA-R2B act 6, HKDC1 inhibitor -7, PfG6PD inh -1, T cell HTS 394, PKA-R1A activ -4 and ATG4B inh 39.
c1ccc(OCc2nnc3n2N=C(c2ccccc2)CS3)cc1 was read as PKA-R2B act 15, HKDC1 inhibitor -11, PfG6PD inh 100*, T cell HTS 425, PKA-R1A activ 2, ATG4B inh -5, PfGluPho conf 58*, Diaph ctr 10uM 41 and Diaphorase 30uM 29.
`O=c1c2cc(F)ccc2sn1-c1ccccc1Cl` gave PKA-R2B act 3, PfG6PD inh 123*, PKA-R1A activ -14, PfGluPho conf 110*, Diaph ctr 10uM -33 and Diaphorase 30uM 2.
`N#Cc1ccccc1NC(=O)COc1ccccc1C(=O)Nc1ccccc1` gave PKA-R2B act -13, HKDC1 inhibitor 5, PfG6PD inh 12, T cell HTS 715, PKA-R1A activ 12 and ATG4B inh -12.
`Cc1ccc(C(=O)/C=C/C(=O)c2ccc(C)cc2)cc1` gave PKA-R2B act 0, HKDC1 inhibitor 16, PfG6PD inh 76*, T cell HTS 394, PKA-R1A activ -11, ATG4B inh 0, PfGluPho conf 51*, Diaph ctr 10uM -26 and Diaphorase 30uM -28.
Screening O=C(c1cccc(C(F)(F)F)c1)N1CCN(CCc2ccccc2)CC1 returned PKA-R2B act 8, HKDC1 inhibitor -2, PfG6PD inh -4, T cell HTS 263, PKA-R1A activ -2 and ATG4B inh -5.

From PubChem
